According to ChEMBL document CHEMBL1124811, “Cyclic hexapeptide oxytocin antagonists. Potency-, selectivity-, and solubility-enhancing modifications” (J Med Chem, 1990):
Values after ≈ are worked out from the molar mass of the structure shown. Non-standard residues stand in square brackets, D forms with d. Residues, ends and D or L forms follow the SMILES beside them. Piz(1,6-dehydro) = O=C(O)[C@@H]1CCC=NN1; dPiz(1,6-dehydro) = O=C(O)[C@H]1CCC=NN1; dNMeF = CN[C@H](Cc1ccccc1)C(=O)O; Pip = O=C(O)[C@@H]1CCCCN1; dPip = O=C(O)[C@H]1CCCCN1; Orn = NCCC[C@H](N)C(=O)O

Legend:
Oxytocin receptor = biological target: T1, Oxytocin receptor (Rattus norvegicus, UniProt P70536); assay: Inhibition of [3H]- oxytocin binding to rat uterine Oxytocin receptor
T1 sequence (P70536 whole entry): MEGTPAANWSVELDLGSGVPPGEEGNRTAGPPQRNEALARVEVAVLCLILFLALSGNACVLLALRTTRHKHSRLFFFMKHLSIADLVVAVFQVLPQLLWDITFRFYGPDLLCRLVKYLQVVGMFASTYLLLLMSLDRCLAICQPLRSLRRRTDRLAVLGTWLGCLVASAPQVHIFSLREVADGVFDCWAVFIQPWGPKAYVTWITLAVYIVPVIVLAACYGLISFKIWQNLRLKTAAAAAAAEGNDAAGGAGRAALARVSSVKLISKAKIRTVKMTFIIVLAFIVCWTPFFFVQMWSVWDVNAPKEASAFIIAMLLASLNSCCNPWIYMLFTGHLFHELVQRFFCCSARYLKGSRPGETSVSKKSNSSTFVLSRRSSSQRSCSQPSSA
Method in brief: (§1)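 Radioligand competition binding. Ki derived from IC50 values from competition curves; reported as group means ± SEM of three or more replicate determinations unless noted otherwise.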

Vasopressin V2 receptor = Vasopressin V2 receptor (Rattus norvegicus, UniProt Q00788); assay: Inhibition of [3H]arginine vasopressin binding to rat kidney medulla Vasopressin V2 receptor; method in brief: as §1
Sequence of Vasopressin V2 receptor (Q00788 whole entry): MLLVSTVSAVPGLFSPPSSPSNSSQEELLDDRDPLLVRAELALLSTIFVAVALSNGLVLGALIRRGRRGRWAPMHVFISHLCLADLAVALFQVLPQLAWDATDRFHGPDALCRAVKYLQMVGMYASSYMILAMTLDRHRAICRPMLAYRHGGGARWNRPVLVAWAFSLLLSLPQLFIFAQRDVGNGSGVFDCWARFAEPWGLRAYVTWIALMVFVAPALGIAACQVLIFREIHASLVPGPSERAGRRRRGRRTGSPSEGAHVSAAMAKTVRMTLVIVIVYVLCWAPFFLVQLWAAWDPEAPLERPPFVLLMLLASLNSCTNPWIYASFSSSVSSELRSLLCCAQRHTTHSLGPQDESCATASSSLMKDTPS

Vasopressin V1 receptor = Vasopressin V1 receptor (Rattus norvegicus, UniProt P48974+P30560); assay: Inhibition of [3H]arginine vasopressin binding to rat liver Vasopressin V1 receptor; method in brief: as §1
[1] = Solubility at 25 degree C and pH of 7.4; format: physicochemical; conditions: pH 7.4; read-out: S
[2] = biological target: T2, Oxytocin receptor (Rattus norvegicus) (UniProt P70536); assay: Inhibition of binding of [3H]- oxytocin to rat uterine Oxytocin receptor; conditions: concentration not given here; method in brief: as §1
T2 sequence (whole entry): T1 sequence (P70536 whole entry)

[3] = biological target: Vasopressin V1 receptor (Rattus norvegicus) (UniProt P48974+P30560); assay: Inhibition of binding of [3H]-arginine vasopressin to rat liver Vasopressin V1 receptor at a concentration of 10000 nM
Sequence of Vasopressin V1 receptor (Rattus norvegicus) (P30560 whole entry, looked up): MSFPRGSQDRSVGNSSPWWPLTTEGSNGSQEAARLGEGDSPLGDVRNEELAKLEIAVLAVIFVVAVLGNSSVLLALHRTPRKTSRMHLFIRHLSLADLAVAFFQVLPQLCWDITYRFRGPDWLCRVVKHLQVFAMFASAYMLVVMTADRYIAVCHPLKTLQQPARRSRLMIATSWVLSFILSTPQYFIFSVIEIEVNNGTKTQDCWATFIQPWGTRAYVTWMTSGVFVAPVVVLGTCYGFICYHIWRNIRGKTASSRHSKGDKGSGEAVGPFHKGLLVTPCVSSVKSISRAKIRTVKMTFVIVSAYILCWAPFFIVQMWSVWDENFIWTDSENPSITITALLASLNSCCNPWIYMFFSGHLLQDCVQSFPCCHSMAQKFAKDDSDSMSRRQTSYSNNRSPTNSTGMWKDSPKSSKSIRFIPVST
Sequence of Vasopressin V1 receptor (Rattus norvegicus) (P48974 whole entry, looked up): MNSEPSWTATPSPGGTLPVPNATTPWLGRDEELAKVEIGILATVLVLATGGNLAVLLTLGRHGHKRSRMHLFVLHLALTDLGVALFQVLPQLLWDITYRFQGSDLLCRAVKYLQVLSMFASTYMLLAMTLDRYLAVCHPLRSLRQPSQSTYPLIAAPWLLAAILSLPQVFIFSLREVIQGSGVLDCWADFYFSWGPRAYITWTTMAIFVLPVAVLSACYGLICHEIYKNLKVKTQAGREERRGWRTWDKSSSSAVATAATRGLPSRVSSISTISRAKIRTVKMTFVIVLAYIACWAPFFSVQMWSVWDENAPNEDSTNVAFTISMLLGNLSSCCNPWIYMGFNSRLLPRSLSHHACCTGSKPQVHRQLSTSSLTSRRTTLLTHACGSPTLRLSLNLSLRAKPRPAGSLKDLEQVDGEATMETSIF

[4] = biological target: Vasopressin V2 receptor (Rattus norvegicus) (UniProt Q00788); assay: Inhibition of binding of [3H]-arginine vasopressin to rat kidney medulla Vasopressin V2 receptor at a concentration of 10000 nM
Sequence of Vasopressin V2 receptor (Rattus norvegicus) (Q00788 whole entry): as the sequence (Q00788 whole entry) above

[5] = Solubility at 25 degree C and pH of 10.8; format: physicochemical; conditions: pH 10.8; read-out: S
[6] = Solubility at 25 degree C and pH of 5.0; format: physicochemical; conditions: pH 5; read-out: S
[7] = Solubility at 25 degree C and pH of 7.0; format: physicochemical; conditions: pH 7; read-out: S

| Structure (SMILES) | Ki (Oxytocin receptor) [nM] | Ki (Vasopressin V2 receptor) [nM] | Ki (Vasopressin V1 receptor) [nM] | further results |
| --- | --- | --- | --- | --- |
| CC[C@H](C)[C@@H]1NC(=O)[C@@H](Cc2ccccc2)NC(=O)[C@@H]2CCCN2C(=O)[C@@H](Cc2ccccc2)N(C)C(=O)[C@@H]2CCCCN2C(=O)[C@H]2CCCCN2C1=O | 83 | 1600 | 890 | solubility [1]: 2 µg/mL (≈ 2.7 µM) |
| CC[C@H](C)[C@@H]1NC(=O)[C@@H](Cc2ccccc2)NC(=O)[C@@H]2CCCN2C(=O)[C@@H](C)N(C)C(=O)[C@@H]2CCCCN2C(=O)[C@H]2CCCCN2C1=O | 490 | > 10000 | > 10000 |  |
| C[C@@H]1NC(=O)[C@@H](Cc2ccccc2)NC(=O)[C@@H]2CCCN2C(=O)[C@@H](Cc2ccccc2)N(C)C(=O)[C@@H]2CCCCN2C(=O)[C@H]2CCCCN2C1=O (cyclo(A[dPip][Pip][dNMeF]P[dF])) | 12000 | > 30000 | > 30000 |  |
| CC[C@H](C)[C@@H]1NC(=O)[C@@H](Cc2c[nH]c3ccccc23)NC(=O)[C@@H]2CCCN2C(=O)[C@@H](Cc2ccccc2)N(C)C(=O)[C@H](CCCN)NC(=O)[C@H]2CCCCN2C1=O (cyclo(I[dPip][Orn][dNMeF]P[dW])) | 49 | 500 | 1000 |  |
| CC[C@H](C)[C@@H]1NC(=O)[C@@H](C)NC(=O)[C@@H]2CCCN2C(=O)[C@@H](Cc2ccccc2)NC(=O)[C@@H]2CCCCN2C(=O)[C@H]2CCCCN2C1=O (cyclo(I[dPip][Pip][dF]P[dA])) |  |  |  | inhibition [2]: 0%; inhibition [3]: 0%; inhibition [4]: 4% |
| CC[C@H](C)[C@@H]1NC(=O)[C@@H](Cc2c[nH]c3ccccc23)NC(=O)[C@@H]2CCCN2C(=O)[C@@H](Cc2ccccc2)N(C)C(=O)[C@@H]2CCCCN2C(=O)[C@H]2CCCCN2C1=O (cyclo(I[dPip][Pip][dNMeF]P[dW])) | 8.1 | 260 | 3500 |  |
| CCOc1ccc(C[C@H]2NC(=O)[C@@H]3CCCN3C(=O)[C@@H](Cc3ccccc3)N(C)C(=O)[C@@H]3CCCCN3C(=O)[C@H]3CCCCN3C(=O)[C@H]([C@@H](C)CC)NC2=O)cc1 (cyclo(I[dPip][Pip][dNMeF]P[dY](Et))) | 49 | 250 | 20000 |  |
| CC[C@H](C)[C@@H]1NC(=O)[C@@H](Cc2ccccc2)NC(=O)[C@@H]2CCCN2C(=O)[C@@H](Cc2ccccc2)N(C)C(=O)[C@@H]2CCC=NN2C(=O)[C@H]2CCC=NN2C1=O (cyclo(I[dPiz(1,6-dehydro)][Piz(1,6-dehydro)][dNMeF]P[dF])) | 7.3 |  |  | solubility [7]: 68 µg/mL (≈ 92 µM) |
| CC[C@H](C)[C@@H]1NC(=O)[C@@H](Cc2ccccc2)NC(=O)[C@@H]2CCCN2C(=O)[C@@H](Cc2ccccc2)N(C)C(=O)[C@@H]2CCCN2C(=O)[C@H]2CCCN2C1=O (cyclo([dNMeF]P[dF]I[dP]P)) | 1400 | 33000 | 9300 |  |

Continued, in another order:

| Ki (Oxytocin receptor) [nM] | Ki (Vasopressin V2 receptor) [nM] | Ki (Vasopressin V1 receptor) [nM] | Structure (SMILES) | further results |
| --- | --- | --- | --- | --- |
| 1.6 | 320 | 760 | CC[C@H](C)[C@@H]1NC(=O)[C@@H](Cc2ccc3ccccc3c2)NC(=O)[C@@H]2CCCN2C(=O)[C@@H](Cc2c[nH]cn2)NC(=O)[C@@H]2CCCCN2C(=O)[C@H]2CCCCN2C1=O |  |
| 140 | 4500 | 1600 | CC[C@H](C)[C@@H]1NC(=O)[C@@H](Cc2ccccc2)NC(=O)[C@@H]2CCCN2C(=O)[C@@H](Cc2ccccc2)NC(=O)[C@@H]2CCCCN2C(=O)[C@H]2CCCCN2C1=O (cyclo(I[dPip][Pip][dF]P[dF])) |  |
|  | 1800 | 2200 | CC[C@H](C)[C@@H]1NC(=O)[C@@H](Cc2c[nH]c3ccccc23)NC(=O)[C@@H]2CCCN2C(=O)[C@@H](Cc2c[nH]cn2)NC(=O)[C@@H]2CCCCN2C(=O)[C@H]2CCCCN2C1=O (cyclo(I[dPip][Pip][dH]P[dW])) | solubility [5]: 110 µg/mL (≈ 146 µM); solubility [6]: 2000 µg/mL (≈ 2650 µM) |
